Drawing on ChEMBL document CHEMBL1125829, “1,3,8-trisubstituted xanthines. Effects of substitution pattern upon adenosine receptor A1/A2 affinity” (J Med Chem, 1991), this text covers Ki and Ratio for 33 compounds.

A word on the Ki: it is a measure of affinity in units of concentration, obtained from inhibition or displacement. Higher therefore signals lower affinity.

Test [1] has as its target T1, Adenosine A2 receptor (Rattus norvegicus, UniProt P29276+P30543). In words: Binding affinity against adenosine A2 receptor in rat striatum by the displacement of [3H]N-ethyladenosine-5''-uronamide(NECA). Type of test: tissue-based. (Loss of bound radioactivity is the signal in a displacement assay; it reports binding, not function.)
Test [2] concerns the target T2, Adenosine receptor A1 (Rattus norvegicus, UniProt P25099).
T2 sequence (P25099 whole entry): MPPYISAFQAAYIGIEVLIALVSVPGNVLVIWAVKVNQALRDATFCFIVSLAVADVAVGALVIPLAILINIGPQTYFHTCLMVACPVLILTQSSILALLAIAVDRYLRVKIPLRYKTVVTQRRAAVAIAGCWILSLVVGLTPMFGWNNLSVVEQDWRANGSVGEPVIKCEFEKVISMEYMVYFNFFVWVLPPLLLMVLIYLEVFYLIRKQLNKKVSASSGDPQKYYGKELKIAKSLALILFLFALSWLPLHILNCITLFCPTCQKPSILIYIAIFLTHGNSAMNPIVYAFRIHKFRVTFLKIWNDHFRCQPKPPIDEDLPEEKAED
Nature of the test: Binding affinity against adenosine A1 receptor in rat cortex by the displacement of [3H]cyclohexyladenosine (CHA). Type of test: tissue-based.

In test [3] the target is T2, Adenosine receptor A1. In words: Binding affinity against Adenosine A1 receptor in rat cortex by displacement of [3H]cyclohexyladenosine (CHA). In outline: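 Male Sprague-Dawley rat cerebral cortex membranes, homogenized in 50 mM Tris-HCl pH 7.4, pretreated 30 min at 37 °C with ADA (2 IU/mL), 7.5 mg tissue per tube. 1.0 nM [3H]CHA, 12 xanthine concentrations, triplicates, 2 h at 25 °C; nonspecific with 10 μM 2-chloroadenosine; filtration, scintillation counting.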

Test [4] addresses T1, Adenosine A2 receptor. In words: Binding affinity against Adenosine A2 receptor in rat striatum by displacement of [3H]N-ethyladenosine-5''-uronamide(NECA). In kind it is tissue-based. In outline: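 Male Sprague-Dawley rat striatal membranes, 5 mg tissue, in 50 mM Tris-HCl pH 7.7 with 10 mM MgCl2, 0.1 unit/mL ADA and 50 nM CPA to block A1 sites. 4 nM [3H]NECA, 12 xanthine concentrations, triplicates, 1 h at room temperature; nonspecific with 100 μM CPA; filtration counting. IC50 by log-logit, Ki by Cheng-Prusoff (Kd 4 nM).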

For test [5], the target named is Adenosine receptors; A1 & A2 (Rattus norvegicus) (UniProt P29276+P25099+P30543). In words: Ratio of binding affinities for adenosine A2 and A1 receptors. In kind it is protein assay.

At Adenosine A2 receptor [1], `CCCn1c(=O)n(C)c(=O)c2[nH]c(/C=C/c3ccccc3)nc21` gave an inhibitory constant (Ki) of 0.0465 µM.

For the compound `CCCn1c(=O)c2nc(CCc3ccccc3)[nH]c2n(CCC)c1=O`, the inhibition constant (Ki) stood at 0.593 µM at Adenosine A2 receptor [1] and 0.0578 µM on Adenosine receptor A1 [2].

On Adenosine A2 receptor [1], `CCCn1c(=O)c2nc(/C=C/c3ccccc3)[nH]c2n(CCC)c1=O` returned a Ki of 0.0851 µM. That is a double-digit nanomolar value.

`CCCn1c(=O)c2nc(-c3ccsc3)[nH]c2n(C)c1=O`: the values for the Ki on Adenosine receptor A1 [3] and at Adenosine A2 receptor [4] were 0.0064 µM and 0.315 µM, respectively. Further, in test [5], the Ratio was 49.

With `CCCn1c(=O)c2nc(/C=C/c3ccccc3)[nH]c2n(C)c1=O`, the values for the Ki on Adenosine A2 receptor [1] and on Adenosine receptor A1 [2] were 0.058 µM and 0.0496 µM, respectively.

The compound `CCCn1c(=O)c2[nH]c(-c3cccnc3)nc2n(C)c1=O` returned an inhibitory constant (Ki) at Adenosine receptor A1 [3] of 0.0702 µM. In other words, the double-digit nanomolar range.

`CCCn1c(=O)c2[nH]c(-c3cccs3)nc2n(CCC)c1=O` yielded an inhibitory constant (Ki) at Adenosine receptor A1 [3] of 0.0032 µM.

Consider `CCCn1c(=O)c2nc(-c3ccc(C#N)cc3)[nH]c2n(CCC)c1=O`, for which the inhibition constant Ki is 0.189 µM at Adenosine A2 receptor [1] and 0.00448 µM at Adenosine receptor A1 [2].

Consider `CCCn1c(=O)c2nc(-c3ccccc3)[nH]c2n(C)c1=O`, for which the Ki at Adenosine A2 receptor [1] turned out to be 0.553 µM.

Consider `CCCn1c(=O)n(C)c(=O)c2[nH]c(-c3cccnc3)nc21`, for which the Ki came to 0.0728 µM at Adenosine receptor A1 [3] and 1.2 µM at Adenosine A2 receptor [4]. Also, the Ratio in test [5] is 16.

For the compound `CCCn1c(=O)c2nc(-c3ccc(O)cc3)[nH]c2n(CCC)c1=O`, the affinity at Adenosine receptor A1 [2], expressed as Ki, was 0.00063 µM.

As to `Cn1c(=O)c2nc(-c3ccccc3)[nH]c2n(C)c1=O` [8-PHENYL THEOPHYLLINE], on Adenosine A2 receptor [1], the Ki amounted to 0.644 µM.

`CCCn1c(=O)n(C)c(=O)c2[nH]c(-c3cccs3)nc21`: the figures for the Ki at Adenosine A2 receptor [1] and on Adenosine receptor A1 [2] were 0.329 µM and 0.00893 µM, respectively.

Turning to `CCCn1c(=O)n(C)c(=O)c2[nH]c(-c3ccc(O)cc3)nc21`, the Ki at Adenosine A2 receptor [1] was 0.0815 µM; at Adenosine receptor A1 [2], 0.00254 µM.

In the case of `CCCn1c(=O)n(C)c(=O)c2[nH]c(-c3ccsc3)nc21`, the inhibitory constant (Ki) at Adenosine receptor A1 [3] was found to be 0.00468 µM; at Adenosine A2 receptor [4], 0.0703 µM. Moreover, the Ratio in test [5] was found to be 15.

On to `CCCn1c(=O)c2nc(-c3cccnc3)[nH]c2n(CCC)c1=O`, for which the Ki came to 0.0116 µM at Adenosine receptor A1 [3] and 0.347 µM on Adenosine A2 receptor [4]. The Ratio in test [5] worked out at 30.

In the case of `CCCn1c(=O)n(C)c(=O)c2[nH]c(-c3ccccc3)nc21`, on Adenosine A2 receptor [1], the Ki was determined as 0.0933 µM.

As to `CCCn1c(=O)n(C)c(=O)c2[nH]c(-c3ccncc3)nc21`, the Ki at Adenosine A2 receptor [1] is 0.476 µM; at Adenosine receptor A1 [2], 0.0218 µM.

`CCCn1c(=O)c2nc(-c3cccs3)[nH]c2n(C)c1=O`: the Ki on Adenosine receptor A1 [3] came to 0.00968 µM; on Adenosine A2 receptor [4], 0.719 µM. The Ratio in test [5] came out at 74.

For `CCCn1c(=O)c2nc(-c3ccc(C#N)cc3)[nH]c2n(C)c1=O`, the inhibitory constant (Ki) on Adenosine A2 receptor [1] came to 0.446 µM; at Adenosine receptor A1 [2] it was 0.00595 µM.

In the case of `CCCn1c(=O)n(C)c(=O)c2[nH]c(C3CCCCC3)nc21`, the figures for the Ki on Adenosine A2 receptor [1] and on Adenosine receptor A1 [2] were 0.403 µM and 0.00181 µM, respectively.

For the compound `CCCn1c(=O)c2nc(-c3ccncc3)[nH]c2n(CCC)c1=O`, the values for the inhibitory constant (Ki) at Adenosine A2 receptor [1] and at Adenosine receptor A1 [2] were 0.136 µM and 0.00323 µM, respectively.

As for `CCCn1c(=O)n(C)c(=O)c2[nH]c(CCc3ccccc3)nc21`, the figures for the inhibitory constant (Ki) at Adenosine A2 receptor [1] and at Adenosine receptor A1 [2] were 1.05 µM and 0.259 µM, respectively.

As to `CCCn1c(=O)c2nc(-c3ccncc3)[nH]c2n(C)c1=O`, the Ki at Adenosine A2 receptor [1] amounted to 3.76 µM; on Adenosine receptor A1 [2] it was 0.0276 µM.

In the case of `CCCn1c(=O)c2nc(C3CCCC3)[nH]c2n(C)c1=O`, the Ki on Adenosine A2 receptor [1] amounted to 1.01 µM; at Adenosine receptor A1 [2], 0.00106 µM.

On to `CCCn1c(=O)c2nc(-c3cccs3)[nH]c2n(CCC)c1=O`, for which the Ki on Adenosine A2 receptor [4] came out at 0.173 µM. Besides, the Ratio in test [5] amounted to 54.

As to `CCCn1c(=O)c2nc(-c3ccc(O)cc3)[nH]c2n(C)c1=O`, the figures for the inhibition constant (Ki) at Adenosine A2 receptor [1] and on Adenosine receptor A1 [2] were 0.263 µM and 0.00128 µM, respectively.

`CCCn1c(=O)c2nc(C3CCCCC3)[nH]c2n(C)c1=O`: the inhibition constant (Ki) was 0.995 µM on Adenosine A2 receptor [1] and 0.00502 µM at Adenosine receptor A1 [2].

With `CCCn1c(=O)n(C)c(=O)c2[nH]c(-c3ccc(C#N)cc3)nc21`, the Ki on Adenosine A2 receptor [1] was determined as 0.254 µM; at Adenosine receptor A1 [2] it was 0.0139 µM.

In turn, `CCCn1c(=O)c2nc(-c3cccnc3)[nH]c2n(C)c1=O` displayed an inhibition constant Ki at Adenosine A2 receptor [4] of 3.1 µM. Moreover, in test [5], the Ratio came out at 44.

Consider `CCCn1c(=O)c2nc(-c3ccsc3)[nH]c2n(CCC)c1=O`, for which the Ki was 0.0394 µM on Adenosine A2 receptor [1] and 0.00204 µM at Adenosine receptor A1 [2].

Take `CCCn1c(=O)c2nc(CCc3ccccc3)[nH]c2n(C)c1=O`: the inhibition constant (Ki) at Adenosine A2 receptor [1] amounted to 1.44 µM; at Adenosine receptor A1 [2], 0.275 µM.

Consider `CCCn1c(=O)n(C)c(=O)c2[nH]c(C3CCCC3)nc21`, for which the results for the Ki at Adenosine A2 receptor [1] and on Adenosine receptor A1 [2] were 0.247 µM and 0.00085 µM, respectively.
